Data reported in PMC4242840 (The Journal of Cell Biology, 2014).

Tests used:
[1] = tested on: Nsa2; experiment: in vitro binding assay of Rsa4 mutants with MBP-Nsa2; parameters: species or system Saccharomyces cerevisiae; conditions: immobilized MBP-Nsa2, HIS-TEV-Rsa4 mutant in E. coli lysate; SDS-PAGE
Summary of the method: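 Bait and prey were expressed in E. coli by IPTG induction for 3 h. MBP-Nsa2 was prepurified on SP Sepharose and bound to amylose resin; HIS-TEV-Rsa4 variants were Ni-NTA-purified. Beads were incubated 45 min with a 5× excess of Rsa4 mixed with MBP-depleted E. coli lysate as competitor. Beads were washed in 20 mM Hepes pH 7.5, 200 mM NaCl, 1 mM DTT and eluted in SDS sample buffer (10 min, 65°C). Eluates were run on 4–12% SDS-PAGE with Coomassie staining.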

[2] = tested on: Rsa4 shuffle strain (rsa4Δ); experiment: complementation of rsa4Δ; assay type: cell-based, Saccharomyces cerevisiae; conditions: SDC+FOA, 30°C, 2 d
[3] = tested on: wild-type yeast growth; experiment: dominant-negative phenotype upon GAL overexpression in wild-type yeast; assay type: cell-based, Saccharomyces cerevisiae; conditions: GAL promoter, galactose medium, 30°C, 2 or 3 d
[4] = tested on: pre-60S particles; experiment: association with pre-60S particles; assay type: cell-based, Saccharomyces cerevisiae; conditions: 10–50% sucrose gradient, anti-ProtA Western blot
Summary of the method: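 Wild-type yeast expressed plasmid-borne NSA2-FTpA or nsa2 Y90A-FTpA. Cells were treated with cycloheximide for 15 min and lysed with glass beads. Whole-cell lysates were fractionated on 10–50% sucrose gradients (16 h, 27,000 rpm, 0.4 ml fractions), and fractions were probed by Western blot with anti-ProtA to detect tagged Nsa2.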

[5] = tested on: RPL5 shuffle strain; experiment: complementation of rpl5Δ; assay type: cell-based, Saccharomyces cerevisiae; conditions: SDC+FOA, 30°C, 5 d
[6] = tested on: pre-60S particles; experiment: affinity purification of Rpl5-FTpA constructs; assay type: cell-based, Saccharomyces cerevisiae; conditions: Flag-TEV-ProtA bait
Summary of the method: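 Rpl5 variants tagged with Flag-TEV-ProtA were purified from a 2-liter yeast culture pellet. Steps: IgG-Sepharose 90 min, TEV elution 120 min, FLAG beads 45 min, FLAG-peptide elution. Eluates were run alongside pre-60S particles purified via Nsa2-FTpA and FTpA-Rsa4, then analysed by SDS-PAGE and Western blot.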

[7] = tested on: intracellular localization in yeast; experiment: in vivo localization of Rpl5-GFP; assay type: cell-based, Saccharomyces cerevisiae; conditions: GFP fusion, wild-type strain, fluorescence microscopy
Summary of the method: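 A wild-type strain carried plasmid-borne Rpl5-GFP or Rpl5 Δloop2+3-GFP. Cells were grown to ~OD 0.5 in selective medium at 30°C, harvested and washed in water. They were imaged by fluorescence microscopy at room temperature (100×, NA 1.4 oil objective, EGFP filter set).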

Row | Molecule | binding to Nsa2 [1] | growth / viability (complementation) [2] | dominant-negative phenotype upon overexpression [3] | association with pre-60S particles [4] | growth / viability (complementation) [5] | co-purified Spb1 and Nop2 [6] | co-purified particles / Syo1 [6] | co-purified Nsa2 ([6]; SDS-PAGE and Western blot) | co-purified Rpl10 (uL16) ([6]; SDS-PAGE and Western blot) | co-purified Rsa4 ([6]; SDS-PAGE and Western blot) | intracellular localization [7]
1 | Rsa4 Y448E (protein) MSTLIPPPSKKQKKEAQLPREVAIIPKDLPNVSIKFQALDTGDNVGGALRVPGAISEKQLEELLNQLNGTSDDPVPYTFSCTIQGKKASDPVKTIDITDNLYSSLIKPGYNSTEDQITLLYTPRAVFKVKPVTRSSSAIAGHGSTILCSAFAPHTSSRMVTGAGDNTARIWDCDTQTPMHTLKGHYNWVLCVSWSPDGEVIATGSMDNTIRLWDPKSGQCLGDALRGHSKWITSLSWEPIHLVKPGSKPRLASSSKDGTIKIWDTVSRVCQYTMSGHTNSVSCVKWGGQGLLYSGSHDRTVRVWDINSQGRCINILKSHAHWVNHLSLSTDYALRIGAFDHTGKKPSTPEEAQKKALENYEKICKKNGNSEEMMVTASDDYTMFLWNPLKSTKPIARMTGHQKLVNHVAFSPDGRYIVSASFDNSIKLWDGRDGKFISTFRGHVASVEQVAWSSDCRLLVSCSKDTTLKVWDVRTRKLSVDLPGHKDEVYTVDWSVDGKRVCSGGKDKMVRLWTH | impaired binding to Nsa2 in vitro | blocked cell growth in vivo | less pronounced dominant-negative phenotype | partly impaired in association with pre-60S particles | – | – | – | – | – | – | –
2 | Rpl5Δloop2+3 (protein) MAFQKDAKSSAYSSRFQTPFRRRREGKTDYYQRKRLVTQHKAKYNTPKYRLVVRFTNKDIICQIISSTITGDVVLAAAYSHELPRYGITHGLTNWAAAYATGLLIARRTLQKLGLDETYKGPRPFKVFLDIGLQRTTTGARVFGALKGASDGGLYVPHSENRFPGWDRIFGGHVSQYMEELADDDEERFSELFKGYLADDIDADSLEDIYTSAHEAIRADPAFKPTEKKFTKEQYAAESKKYRQTKLSKEERAARVAAKIAALAGQQ | – | – | – | – | lethal phenotype | enriched | recovered its import factor Syo1 ([Kressler et al., 2012a]) and pre-60S particles | normal amounts of Nsa2 | lacked Rpl10 (uL16) | reduced levels of Rsa4 | accumulated inside the nucleus
